Assay results as given in PMC8108386 (Chemical Science, 2020).
pEC50: −log10 of the molar value. Read-outs that look alike come from different tables or passages of the source.

Tests used:
[1] = Observations on stability and behaviour in solution; type: physicochemical; conditions: 37 °C, extended periods of time, absence of a light trigger
female C57BL/6J mice = assay: Maximum tolerated dose, dose escalation, intraperitoneal injection; type: in vivo, mouse
Procedure, shortened: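 A dose-escalation safety study in mice used intraperitoneal injection at doses up to 100 mg kg−1. MTD was assigned from the appearance of observable toxicity.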

B16F10 tumor = type: in vivo, C57BL/6NCrl mice; conditions: for protection from tumor growth (tumor-free mice): challenged with live B16F10 cells
Procedure, shortened: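 B16F10 cells were treated in vitro with test compound (1.40 μM) plus light. Cells collected 4 h and 12 h post-treatment were pooled and injected SC into the left flank of female and male C57BL/6NCrl mice, with PBS as control. After 7 days, untreated B16F10 cells were injected into the right flank. Tumor growth and tumor-free survival were followed, and hazard ratios derived.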

[2] = tested on: human melanoma SKMEL28 cells; assay: Cytotoxicity and photocytotoxicity, resazurin, 384-well, UTA; type: cell-based; conditions: visible vs. 733 nm
[3] = tested on: A375, B16F10 and SKMEL28 melanoma cell lines; assay: Dark and light cytotoxicity stated for all three melanoma cell lines; type: cell-based; conditions: read-out: dark EC50 values, toward all three melanoma cell lines
Procedure, shortened: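 Log-phase A375, B16F10 and SKMEL28 melanoma cells were seeded and dosed with test compound (1 nM to 300 μM) in the dark. They were incubated 48 h, and viability was read by resazurin assay. EC50 is the concentration that reduces relative viability by 50%, taken from dose–response curves and reported as Log(EC50 ± SEM).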

SKMEL28 cells = assay: Photocytotoxicity at high fluence and irradiance, Modulight ML8500; type: cell-based, human
Procedure, shortened: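 SKMEL28 photocytotoxicity was tested with a well-by-well illumination system that sets wavelength, fluence and irradiance separately for each well, allowing higher fluences and irradiances than whole-plate sources. Light-only control wells were included.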

[4] = Singlet oxygen quantum yield by direct 1O2 phosphorescence, relative to [Ru; type: physicochemical; conditions: MeCN

Row | ΦΔ (singlet oxygen quantum yield) ([4]; λex 455 nm (excitation maximum)) | Substance | stability to ligand dissociation [1] | maximum tolerated dose (MTD) (female C57BL/6J mice) | protection from tumor growth (tumor-free mice) (B16F10 tumor; female C57BL/6 mice vaccinated with 2-PDT treated B16F10 cells) | hazard ratios (B16F10 tumor; female and male mice, vaccinated vs. unvaccinated) | protection from tumor growth (tumor-free mice) (B16F10 tumor; male C57BL/6 mice vaccinated with 2-PDT treated B16F10 cells) | difference between the visible and NIR EC50 values [2] | pEC50 [3] | pEC50 (SKMEL28 cells; 753 nm (200 J cm−2, 300 mW cm−2)) | photocytotoxicity with 976 nm (SKMEL28 cells; 976 nm regardless of the fluence (data not shown)) | reduction of cell viability (SKMEL28 cells; all light treatments except 810 nm, down to 2.5 μM) | ΦΔ (singlet oxygen quantum yield) ([4]; λex 630 nm) | ΦΔ (singlet oxygen quantum yield) ([4]; λex 753 nm)
1 | – | [Ru(tpbn)(dppn)(4-pic)]Cl2 [Compound 2] | completely stable | 50 mg/kg | 80% | ≤ 0.2 | 55% | 5 fold | ≤ 4.33 | 5.69 | ineffective | ≥ 60% | 0.93 | 0.86
2 | 0.17 | [Ru(tpbn)(phen)(4-pic)]Cl2 [Compound 8] | – | – | – | – | – | – | ≤ 4.33 | – | – | – | 0.10 | 0.10
